Assay type in all cases: biochemical
One data set has as its target T1, human CYP2A6 (Homo sapiens, UniProt P11509).
T1 sequence (P11509 1-494): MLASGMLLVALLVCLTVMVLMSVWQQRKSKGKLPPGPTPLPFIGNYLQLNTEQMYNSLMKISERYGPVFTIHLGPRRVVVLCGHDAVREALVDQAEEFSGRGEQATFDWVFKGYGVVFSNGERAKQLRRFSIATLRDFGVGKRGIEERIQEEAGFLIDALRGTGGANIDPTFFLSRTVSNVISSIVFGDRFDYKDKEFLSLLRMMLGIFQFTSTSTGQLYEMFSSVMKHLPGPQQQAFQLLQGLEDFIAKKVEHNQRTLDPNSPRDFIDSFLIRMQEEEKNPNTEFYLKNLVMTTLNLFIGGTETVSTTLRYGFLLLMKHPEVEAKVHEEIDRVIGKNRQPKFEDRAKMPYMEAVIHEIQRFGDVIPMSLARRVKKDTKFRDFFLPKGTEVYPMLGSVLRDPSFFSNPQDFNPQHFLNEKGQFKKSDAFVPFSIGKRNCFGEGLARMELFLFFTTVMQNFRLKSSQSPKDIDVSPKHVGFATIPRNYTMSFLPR
Description: Coumarin 7-hydroxylation assay in supersomes.

The target in a further data set is T2, rat CYP2B1 (Rattus norvegicus, UniProt P00176).
T2 sequence (P00176 1-491): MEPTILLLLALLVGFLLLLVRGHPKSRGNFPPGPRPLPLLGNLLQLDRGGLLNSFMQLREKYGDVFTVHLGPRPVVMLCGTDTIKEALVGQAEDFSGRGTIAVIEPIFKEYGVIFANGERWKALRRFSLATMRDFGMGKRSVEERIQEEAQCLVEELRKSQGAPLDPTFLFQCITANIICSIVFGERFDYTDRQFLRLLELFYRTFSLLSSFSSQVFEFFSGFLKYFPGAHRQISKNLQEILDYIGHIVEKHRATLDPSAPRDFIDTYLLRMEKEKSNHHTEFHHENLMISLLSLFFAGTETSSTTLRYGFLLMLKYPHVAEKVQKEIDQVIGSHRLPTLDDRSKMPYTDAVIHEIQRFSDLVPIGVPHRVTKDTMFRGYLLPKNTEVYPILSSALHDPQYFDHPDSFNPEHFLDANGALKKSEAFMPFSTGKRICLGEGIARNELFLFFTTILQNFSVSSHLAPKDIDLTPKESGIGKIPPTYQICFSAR
The data set can be described thus: 7-Pentoxyresorufin O-depentylation. The essentials: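 Rat CYP2B1 supersomes (with P450 reductase and cytochrome b5) in 0.1 M potassium phosphate pH 7.6 with MgCl2, pentoxyresorufin (1.0 mM stock in DMSO) and test compound in DMSO at several concentrations, with a DMSO-only control. Reaction started with NADPH-regenerating system at 37°C; resorufin fluorescence read over time (ex 530/em 585 nm). Rates from second-order curve fits; IC50 from Dixon plot x-intercept.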

In the next data set the target is T3, human CYP1A2 (Homo sapiens, UniProt P05177).
T3 sequence (P05177 2-516 limits assumed): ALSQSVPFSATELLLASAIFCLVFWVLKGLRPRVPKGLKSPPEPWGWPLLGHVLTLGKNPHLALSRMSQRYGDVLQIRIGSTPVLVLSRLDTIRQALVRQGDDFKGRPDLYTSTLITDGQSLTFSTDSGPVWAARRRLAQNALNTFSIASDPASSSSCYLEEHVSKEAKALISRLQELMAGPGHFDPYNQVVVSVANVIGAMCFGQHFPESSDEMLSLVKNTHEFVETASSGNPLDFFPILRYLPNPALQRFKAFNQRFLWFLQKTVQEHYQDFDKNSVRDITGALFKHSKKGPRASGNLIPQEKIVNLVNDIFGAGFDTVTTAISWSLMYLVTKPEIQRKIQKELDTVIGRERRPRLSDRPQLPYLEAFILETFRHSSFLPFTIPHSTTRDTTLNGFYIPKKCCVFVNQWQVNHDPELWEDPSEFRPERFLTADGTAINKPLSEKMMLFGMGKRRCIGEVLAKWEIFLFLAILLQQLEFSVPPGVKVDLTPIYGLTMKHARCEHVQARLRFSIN
The data set can be described thus: 7-Methoxyresorufin O-demethylation. The conditions noted are these: for Type of inhibition of P450 1A2: pre-incubation assays in the presence and absence of NADPH.

In the next data set the target is T4, CYP1A1 (Homo sapiens, UniProt P04798).
T4 sequence (P04798 1-512): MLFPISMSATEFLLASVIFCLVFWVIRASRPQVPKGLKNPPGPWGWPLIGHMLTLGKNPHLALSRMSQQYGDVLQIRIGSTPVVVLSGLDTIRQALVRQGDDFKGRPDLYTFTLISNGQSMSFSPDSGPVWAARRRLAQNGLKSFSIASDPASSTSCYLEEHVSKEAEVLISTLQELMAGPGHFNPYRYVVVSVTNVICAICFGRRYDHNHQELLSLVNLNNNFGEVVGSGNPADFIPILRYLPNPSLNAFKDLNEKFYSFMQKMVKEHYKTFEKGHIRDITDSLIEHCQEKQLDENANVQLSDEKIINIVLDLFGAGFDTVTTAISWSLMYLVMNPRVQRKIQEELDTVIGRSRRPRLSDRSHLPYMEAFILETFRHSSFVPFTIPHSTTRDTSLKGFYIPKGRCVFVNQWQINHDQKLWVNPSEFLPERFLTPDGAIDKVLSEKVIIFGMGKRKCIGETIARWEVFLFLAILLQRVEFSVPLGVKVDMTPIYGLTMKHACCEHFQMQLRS
The data set can be described thus: 7-Ethoxyresorufin O-deethylation. The conditions noted are these: for Type of inhibition of P450 1A1: pre-incubation assays in the presence and absence of NADPH. Put shortly:
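Human CYP1A1 supersomes with P450 reductase in 0.1 M phosphate pH 7.6 plus MgCl2, ethoxyresorufin (1.0 mM DMSO stock) and test compound in DMSO at varied concentrations. NADPH-regenerating system starts reaction, 37°C. Product fluorescence ex 530/em 585 nm. Quadratic fit of progress curves, b term as rate. IC50 from Dixon plot x-intercept. Mechanism: 5-min 37°C pre-incubation ± NADPH before substrate.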

Where two headings read alike, the source gives them in different places.

One may read the IC50 as the concentration needed to halve the response being measured. A lower IC50 goes with greater potency. As for `CCC#Cc1ccc2ccc3cccc4ccc1c2c34` [Compound 1-EEP, 1-(1-butynyl)pyrene], the half-maximal inhibitory concentration (IC50) at human CYP2A6 was greater than 10000 nM; against rat CYP2B1, greater than 10000 nM; on human CYP1A2, 430 nM; on CYP1A1 it was 720 nM. For the same compound, the “Type of inhibition of P450 1A2” value on human CYP1A2 is given as “mechanism-based inhibitors”. Also, the “Type of inhibition of P450 1A1” value on CYP1A1 is “mechanism-based inhibitors”.
`C#Cc1ccc2ccc3cccc4ccc1c2c34` [Compound 1-EP, 1-ethynylpyrene]: the IC50 on human CYP2A6 was greater than 10000 nM; at rat CYP2B1, 40 nM; at human CYP1A2 it was 320 nM; against CYP1A1, 180 nM. Further, at human CYP1A2, the “Type of inhibition of P450 1A2” value is reported as “mechanism-based inhibitors”. Moreover, the “Type of inhibition of P450 1A1” value at CYP1A1 is reported as “mechanism-based inhibitors”.
`CC#Cc1ccc2ccc3cccc4ccc1c2c34` [Compound 1-MEP, 1-(1-propynyl)pyrene]: the IC50 on human CYP2A6 was greater than 10000 nM; against rat CYP2B1, 830 nM; against human CYP1A2, 60 nM; at CYP1A1, 20 nM. In addition, on human CYP1A2, the “Type of inhibition of P450 1A2” value is given as “mechanism-based inhibitors”. In addition, the “Type of inhibition of P450 1A1” value at CYP1A1 is given as “mechanism-based inhibitors”.
On to `C#Cc1ccc2c(ccc3ccccc32)c1` [Compound 2-Ephen, 2-ethynylphenanthrene], for which the IC50 at human CYP2A6 is greater than 10000 nM; at rat CYP2B1 it was 170 nM; at human CYP1A2, 340 nM; on CYP1A1, 610 nM. The “Type of inhibition of P450 1A2” value at human CYP1A2 is “mechanism-based inhibitors”. Further, the “Type of inhibition of P450 1A1” value at CYP1A1 was “mechanism-based inhibitors”.
With `CC#Cc1ccc2c(ccc3ccccc32)c1` [Compound 2-MEPhen, 2-(1-propynyl)phenanthrene], the IC50 was greater than 10000 nM against human CYP2A6, greater than 10000 nM at rat CYP2B1, 600 nM at human CYP1A2 and 160 nM on CYP1A1. In addition, the “Type of inhibition of P450 1A2” value on human CYP1A2 is “mechanism-based inhibitors”. At CYP1A1, the “Type of inhibition of P450 1A1” value was “mechanism-based inhibitors”.
As to `C#Cc1ccc2ccc3ccccc3c2c1` [Compound 3-Ephen, 3-ethynylphenanthrene], the IC50 is greater than 10000 nM at human CYP2A6, 480 nM on rat CYP2B1, 280 nM on human CYP1A2 and 1030 nM on CYP1A1. The “Type of inhibition of P450 1A2” value at human CYP1A2 was “mechanism-based inhibitors”. The “Type of inhibition of P450 1A1” value on CYP1A1 is on record as “mechanism-based inhibitors”.
As for `CC#Cc1cc2cccc3ccc4cccc1c4c32` [Compound 4-MEP, 4-(1-propynyl)pyrene], the IC50 on human CYP2A6 was greater than 10000 nM; on rat CYP2B1, 2260 nM; against CYP1A1, 370 nM. Moreover, at CYP1A1, the “Type of inhibition of P450 1A1” value is on record as “mechanism-based inhibitors”.
`C#Cc1cc2ccccc2c2ccccc12` [Compound 9-Ephen, 9-ethynylphenanthrene]: the IC50 at human CYP2A6 is greater than 10000 nM; against rat CYP2B1, 70 nM; on CYP1A1 it was 620 nM. At human CYP1A2, the “Type of inhibition of P450 1A2” value is recorded as “mechanism-based inhibitors”. Further, on CYP1A1, the “Type of inhibition of P450 1A1” value is reported as “mechanism-based inhibitors”.
For the compound `CC#Cc1cc2ccccc2c2ccccc12` [Compound 9-MEPhen, 9-(1-propynyl)phenanthrene], the concentration for half-maximal inhibition (IC50) on human CYP2A6 is greater than 10000 nM; against rat CYP2B1, greater than 10000 nM; against CYP1A1 it was 2630 nM; on CYP1A1 (human, pH 7.6, probe 7-ethoxyresorufin), 2260 nM. The “Type of inhibition of P450 1A2” value on human CYP1A2 is “mechanism-based inhibitors”. In addition, the “Type of inhibition of P450 1A1” value at CYP1A1 is “mechanism-based inhibitors”.

Values taken from paper PMC2839030 (Chemical research in toxicology, 2010).
